Molecules are shown by their SMILES.

For assay [1], the target named is HCV NS3 helicase (NS3h) (Hepatitis C virus genotype 1b, UniProt Q9WMX2). Put plainly: Molecular beacon based NS3 helicase assay. It counts as biochemical. The following applies: concentrations as high as 500 µM, data not shown.
For assay [2], the target named is HCV NS5B polymerase (NS5BCΔ21) (Hepatitis C virus genotype 1b, UniProt Q9WMX2). Put plainly: NS5B RdRp primer-dependent elongation assay. It counts as biochemical. The conditions noted are these: 50 µM, preliminary assay, data not shown.
In assay [3] the test system is interferon-stimulated response element. The experiment in a line: Host-factor reporter assay pISRE-Luc in MH-14 cells. It counts as cell-based. The following applies: 5, 10 and 25 µM, 48 h. In outline:
(§1)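 MH-14 hepatoma cells stably carrying an HCV gt 1b subgenomic replicon were transfected with 300 ng of the gene-specific luciferase reporter plasmid. At 16 h post-transfection, cells were exposed to test compound or to DMSO as control for 48 h. Luciferase activity was then read, with transfection efficiency normalised to Renilla luciferase expression.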
(Reporter assays use an easily measured gene product as a stand-in for the process of interest.)

Assay [4] relates to cyclooxygenase-2. The experiment in a line: Host-factor reporter assay pCOX-2-FLuc in MH-14 cells. It counts as cell-based. The following applies: 5, 10 and 25 µM, 48 h. In short, it runs like this: as §1
In assay [5] the test system is MH-14 cells carrying stably replicating HCV sub genomic replicon gt 1b. The experiment in a line: HCV RNA by quantitative RT-PCR in reporter free MH-14 cells. It counts as cell-based, Hepatitis C virus genotype 1b. The conditions noted are these: Hepatitis C virus, GT1B, MH14, read-out: EC50, HCV RNA in MH-14 cells.
For assay [6], the system named is HCV IRES mediated translation. The experiment in a line: HCV IRES mediated translation dual luciferase reporter assay in Huh7.5 cells. It counts as cell-based, Hepatitis C virus. The following applies: data not shown.
Assay [7] deals with anti-oxidant response element. Put plainly: Host-factor reporter assay p3xARE-Luc in MH-14 cells. The conditions noted are these: 5, 10 and 25 µM, 48 h. It counts as cell-based. In short, it runs like this: as §1
Assay [8] deals with heme oxygenase-1. Put plainly: Host-factor reporter assay pHO-1-Luc in MH-14 cells. It counts as cell-based. The conditions noted are these: 5, 10 and 25 µM, 48 h. In outline:
as §1

What is called EC50 is the concentration giving half of the maximal effect. As for `c1ccc(Cn2c(-c3ccccc3)cc3c2CCCC3)cc1` [Compound 39], the “Inhibition of NS3 helicase unwinding of a DNA substrate” value in assay [1] is on record as “no effect”. In assay [2], the “Inhibition of NS5B RdRp activity” value was “no effect”. Moreover, in assay [3], the “Effect on interferon-stimulated response element reporter” value is recorded as “no effect”. The “Effect on cyclooxygenase-2 reporter” value in assay [4] is listed as “no effect”. Also, the EC50 in assay [5] is 3.13 µM. Also, in assay [6], the “Effect on HCV IRES mediated translation” value was “no effect”. Besides, the “Effect on anti-oxidant response element reporter” value in assay [7] is given as “no effect”. Besides, the “Effect on heme oxygenase-1 reporter” value in assay [8] was “no effect”.

For the origin of these results see PMC5557381 (European journal of medicinal chemistry, 2015).
